ChEMBL document CHEMBL4765376, “Discovery of an Orally Available Diazabicyclooctane Inhibitor (ETX0282) of Class A, C, and D Serine β-Lactamases” (J Med Chem, 2020)
In brackets after ≈: the same amount, converted by molar mass.

What was measured:
[1] = Metabolic stability in rat intestinal S9 fraction assessed as half-life at 10 uM up to 60 mins by LC/MS/MS analysis; format: ADME, subcellular, Intestine
How it was run: (§1)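 S9 fraction at 0.8 mg/mL protein in 100 mM potassium phosphate pH 7.4, preincubated 5 min at 37 °C, then compound added at 10 μM final. Aliquots taken at 0, 2, 5, 10, 20, 40 and 60 min, quenched in acetonitrile with internal standard, and prodrug measured by LC/MS/MS. First-order half-life taken from the log-linear depletion slope.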

[2] = Metabolic stability in human liver S9 fraction assessed as half-life at 10 uM up to 60 mins by LC/MS/MS analysis; format: ADME, subcellular; how it was run: as §1
[3] = Oral bioavailability in Sprague-Dawley rat at 10 mg/kg by LC/MS/MS analysis; format: ADME, organism-based; details: in vivo
How it was run: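 Jugular vein-cannulated male Sprague Dawley rats (180–200 g, n = 3/route). Intravenous arm: active acid at 10 mg/kg in 0.9% saline, plasma sampled 0.08–8 h. Oral arm: prodrug at a dose equivalent to 10 mg/kg acid in 25:75 PEG 400/WFI, plasma sampled 0.25–24 h. Levels by LC/MS/MS; F = (AUCpo/AUCiv) × 100.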

[4] = Metabolic stability in rat liver S9 fraction assessed as half-life at 10 uM up to 60 mins by LC/MS/MS analysis; format: ADME, subcellular; how it was run: as §1
[5] = Stability of compound in phosphate buffer assessed as half-life at pH 7.4; format: physicochemical
How it was run: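 Compound at 10 μM in potassium phosphate buffer pH 7.4 at 37 °C without S9. Sampled at 0 to 60 min and measured by LC/MS/MS. Half-life from the first-order log-linear depletion slope.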

[6] = Metabolic stability in human intestinal S9 fraction assessed as half-life at 10 uM up to 60 mins by LC/MS/MS analysis; format: ADME, subcellular, Intestine; how it was run: as §1
[7] = Inhibition of beta lactamase AmpC in Pseudomonas aeruginosa assessed as decrease in enzyme activity using nitrocefin as chromogenic substrate incubated for 60 mins by […] plate reader analysis
[8] = Inhibition of beta lactamase OXA-48 in Klebsiella pneumoniae assessed as decrease in enzyme activity using nitrocefin as chromogenic substrate incubated for 60 mins by absorbance plate reader analysis
Klebsiella pneumoniae [9] = test: Inhibition of beta-lactamase activity in Klebsiella pneumoniae ARC561 assessed as MIC for cefpodoxime antibacterial activity at 4 ug/ml by CLSI based broth dilution method (reference value: 32 ug/ml); details: dose 4.0 µg/ml
[10] = Inhibition of beta lactamase TEM-1 in Escherichia coli assessed as decrease in enzyme activity using nitrocefin as chromogenic substrate incubated for 60 mins by […] plate reader analysis
[11] = Inhibition of beta lactamase AmpC in Pseudomonas aeruginosa assessed as decrease in enzyme activity using nitrocefin as chromogenic substrate incubated for 10 mins by […] plate reader analysis
[12] = Inhibition of beta lactamase TEM-1 in Escherichia coli assessed as decrease in enzyme activity using nitrocefin as chromogenic substrate incubated for 10 mins by […] plate reader analysis
[13] = Inhibition of beta lactamase OXA-48 in Klebsiella pneumoniae assessed as decrease in enzyme activity using nitrocefin as chromogenic substrate incubated for 10 mins by […] plate reader analysis
Escherichia coli [14] = test: Inhibition of beta-lactamase activity in Escherichia coli ARC3627 assessed as MIC for cefpodoxime antibacterial activity at 4 ug/ml by CLSI based broth dilution method (Rvb >64 ug/ml); details: dose 4.0 µg/ml
Klebsiella pneumoniae [15] = test: Antibacterial activity against Klebsiella pneumoniae ARC561 assessed as reduction in bacterial growth by CLSI based broth dilution method; format: functional
How it was run: (§2)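 Broth microdilution in CAMHB following CLSI.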

Escherichia coli [16] = test: Antibacterial activity against Escherichia coli ARC3627 assessed as reduction in bacterial growth by CLSI based broth dilution method; format: functional; how it was run: as §2

half-life at 10 µM [1] [min] | half-life at 10 µM [2] [min] | half-life at 10 µM [4] [min] | half-life [5] [min] | half-life at 10 µM [6] [min] | SMILES | bioavailability [3] [%] | IC50 [7] [nM] | IC50 [8] [nM] | MIC (Klebsiella pneumoniae [9]) [µg/mL] | IC50 [10] [nM] | IC50 [11] [nM] | IC50 [12] [nM] | IC50 [13] [nM] | MIC (Escherichia coli [14]) [µg/mL] | MIC (Klebsiella pneumoniae [15]) [µg/mL] | MIC (Escherichia coli [16]) [µg/mL]
20 | 9.9 | 10 | 26 | 22 | CCOC(=O)[C@H](F)ON1C(=O)N2C[C@H]1C=C(C)[C@H]2C(=O)NCCS(N)(=O)=O | 4 | – | – | – | – | – | – | – | – | – | –
– | – | – | – | – | CCOC(=O)[C@@H](F)ON1C(=O)N2C[C@H]1C(C)=C[C@H]2C(N)=O | 75 | – | – | – | – | – | – | – | – | – | –
– | – | – | – | – | CC1=C[C@@H]2CN(C(=O)N2O[C@@H](F)C(=O)O)[C@@H]1C(=O)NCCNS(N)(=O)=O | – | 14 | 420 | 0.125 (≈ 0.316 µM) | 83 | 53 | 55 | 2000 | < 0.06 | > 32 | 2 (≈ 5.06 µM)
– | – | – | – | – | CC1=C[C@@H]2CN(C(=O)N2OCC(=O)O)[C@@H]1C(N)=O | – | 1200 | 51 | 2 (≈ 7.84 µM) | 430 | 4100 | 1500 | 150 | 4 (≈ 15.7 µM) | > 32 | 32 (≈ 125 µM)
– | – | – | – | – | CC1=C[C@@H](C(N)=O)N2C[C@@H]1N(OCC(=O)O)C2=O | – | 4600 | 530 | 0.125 (≈ 0.49 µM) | 150 | 14000 | 340 | 66 | < 0.06 | 32 (≈ 125 µM) | 2 (≈ 7.84 µM)
– | – | – | – | – | CC1=C[C@@H]2CN(C(=O)N2O[C@@H](F)C(=O)O)[C@@H]1C(=O)NCCS(N)(=O)=O | – | 4.1 | 410 | 1 (≈ 2.63 µM) | 57 | 22 | 48 | 2200 | < 0.06 | > 32 | 4 (≈ 10.5 µM)
– | – | – | – | – | CC1=C[C@@H]2CN(C(=O)N2OS(=O)(=O)O)[C@@H]1C(N)=O | – | 5.8 | 5 | < 0.06 | – | 8 | – | 24 | < 0.06 | 8 (≈ 28.9 µM) | 0.25 (≈ 0.902 µM)
– | – | – | – | – | NC(=O)[C@@H]1CC[C@@H]2CN1C(=O)N2OS(=O)(=O)O [AVIBACTAM] | – | – | – | 1 (≈ 3.77 µM) | – | – | – | – | 0.5 (≈ 1.89 µM) | > 32 | 32 (≈ 121 µM)
– | – | – | – | – | CC1=C[C@@H]2CN(C(=O)N2O[C@@H](F)C(=O)O)[C@@H]1C(=O)NOCC1CC1 | – | 130 | 87 | 4 (≈ 11.7 µM) | 26 | 700 | 18 | 400 | 16 (≈ 46.6 µM) | > 32 | > 32
– | – | – | – | – | NC(=O)[C@@H]1C(C2CC2)=C[C@@H]2CN1C(=O)N2OC(F)C(=O)O (single isomer, unassigned) | – | 95 | 5.2 | 2 (≈ 6.68 µM) | 24 | 290 | 18 | 17 | 2 (≈ 6.68 µM) | > 32 | 32 (≈ 107 µM)
– | – | – | – | – | CC1=C[C@@H]2CN(C(=O)N2OC(C)(F)C(=O)O)[C@@H]1C(N)=O (some centres undefined) | – | 400 | 22000 | 2 (≈ 6.96 µM) | 230 | 1400 | 680 | 89000 | 2 (≈ 6.96 µM) | > 32 | > 32
– | – | – | – | – | CC1=C[C@@H]2CN(C(=O)N2O[C@@H](F)C(=O)O)[C@@H]1c1nnc(C(N)=O)o1 | – | 180 | 7.3 | 2 (≈ 5.86 µM) | 24 | 360 | 17 | 26 | 2 (≈ 5.86 µM) | > 32 | 16 (≈ 46.9 µM)
